Legend:
[1] = target: Leucine-rich repeat serine/threonine-protein kinase 2 (Homo sapiens, UniProt Q5S007, A2016T/G2019S); experiment: Inhibition of GST-tagged LRRK2 G2019S/A2016T mutant (1326 to 2527 residues) (unknown origin) in presence of ATP
[2] = target: T1, Mitogen-activated protein kinase 15 (Homo sapiens) (UniProt Q8TD08); experiment: Inhibition of ERK8 (unknown origin) at 10 uM incubated for 30 mins in presence of [gamma-33P]ATP by multidrop micro reagent based assay relative to control
T1 sequence (whole entry): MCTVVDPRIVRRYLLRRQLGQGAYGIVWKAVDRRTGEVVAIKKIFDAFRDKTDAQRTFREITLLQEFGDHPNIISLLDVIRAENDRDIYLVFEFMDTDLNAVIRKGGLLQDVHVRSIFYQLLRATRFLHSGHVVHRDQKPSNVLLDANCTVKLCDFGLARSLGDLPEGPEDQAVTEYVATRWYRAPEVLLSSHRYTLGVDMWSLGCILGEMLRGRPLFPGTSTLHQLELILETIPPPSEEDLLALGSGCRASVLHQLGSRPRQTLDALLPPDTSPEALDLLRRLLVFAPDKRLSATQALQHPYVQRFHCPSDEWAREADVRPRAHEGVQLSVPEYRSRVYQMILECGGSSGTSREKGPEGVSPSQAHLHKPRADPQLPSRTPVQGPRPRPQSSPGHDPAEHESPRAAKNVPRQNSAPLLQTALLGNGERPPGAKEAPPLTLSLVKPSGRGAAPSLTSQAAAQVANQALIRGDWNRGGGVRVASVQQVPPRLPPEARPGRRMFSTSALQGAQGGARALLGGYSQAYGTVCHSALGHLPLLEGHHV

Homo sapiens = organism: Homo sapiens; experiment: Inhibition of CDK2/cyclin A (unknown origin) at 10 uM incubated for 30 mins in presence of [gamma-33P]ATP by multidrop micro reagent based assay relative to control
[3] = target: T2, Dual specificity tyrosine-phosphorylation-regulated kinase 3 (Homo sapiens) (UniProt O43781); experiment: Inhibition of DYRK3 (unknown origin) at 10 uM incubated for 30 mins in presence of [gamma-33P]ATP by multidrop micro reagent based assay relative to control
T2 sequence (whole entry): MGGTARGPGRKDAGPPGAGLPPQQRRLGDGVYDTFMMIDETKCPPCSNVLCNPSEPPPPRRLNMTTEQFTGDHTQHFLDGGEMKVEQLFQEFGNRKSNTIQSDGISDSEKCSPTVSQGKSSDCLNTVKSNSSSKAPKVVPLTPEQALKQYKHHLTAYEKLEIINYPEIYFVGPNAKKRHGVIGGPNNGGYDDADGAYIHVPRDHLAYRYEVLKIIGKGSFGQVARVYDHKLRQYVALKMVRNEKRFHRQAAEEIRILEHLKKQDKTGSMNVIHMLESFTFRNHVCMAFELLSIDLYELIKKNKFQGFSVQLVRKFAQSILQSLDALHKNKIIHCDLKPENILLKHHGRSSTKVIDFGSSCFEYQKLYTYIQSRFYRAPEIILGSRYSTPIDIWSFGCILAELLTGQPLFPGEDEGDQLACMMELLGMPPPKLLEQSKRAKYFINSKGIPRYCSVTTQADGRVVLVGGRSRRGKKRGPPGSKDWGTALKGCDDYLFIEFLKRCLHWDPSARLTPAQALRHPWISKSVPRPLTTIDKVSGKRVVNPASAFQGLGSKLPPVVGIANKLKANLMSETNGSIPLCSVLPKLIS

[4] = target: Ephrin type-A receptor 2 (Homo sapiens) (UniProt P29317); experiment: Inhibition of EPH A2 (unknown origin) at 10 uM incubated for 30 mins in presence of [gamma-33P]ATP by multidrop micro reagent based assay relative to control; values are per cent of control
[5] = target: RAC-beta serine/threonine-protein kinase (Homo sapiens) (UniProt P31751); experiment: Inhibition of PKBbeta (unknown origin) at 10 uM incubated for 30 mins in presence of [gamma-33P]ATP by multidrop micro reagent based assay relative to control; values are per cent of control
[6] = target: SRSF protein kinase 1 (Homo sapiens) (UniProt Q96SB4); experiment: Inhibition of SRPK1 (unknown origin) at 10 uM incubated for 30 mins in presence of [gamma-33P]ATP by multidrop micro reagent based assay relative to control; values are per cent of control
[7] = target: Ribosomal protein S6 kinase beta-1 (Homo sapiens) (UniProt P23443); experiment: Residual activity of S6K1 (unknown origin) at 10 uM incubated for 30 mins in presence of [gamma-33P]ATP by multidrop micro reagent based assay relative to control
[8] = target: Myosin light chain kinase, smooth muscle (Homo sapiens) (UniProt Q15746); experiment: Inhibition of SmMLCK (unknown origin) at 0.1 uM incubated for 30 mins in presence of [gamma-33P]ATP by multidrop micro reagent based assay relative to control
Summary of the method: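 Single-concentration screen across a panel of 85 protein kinases. Activity is expressed as a percentage of control incubations run without inhibitor.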

Chain of Ribosomal protein S6 kinase beta-1 (Homo sapiens) (P23443 whole entry, looked up): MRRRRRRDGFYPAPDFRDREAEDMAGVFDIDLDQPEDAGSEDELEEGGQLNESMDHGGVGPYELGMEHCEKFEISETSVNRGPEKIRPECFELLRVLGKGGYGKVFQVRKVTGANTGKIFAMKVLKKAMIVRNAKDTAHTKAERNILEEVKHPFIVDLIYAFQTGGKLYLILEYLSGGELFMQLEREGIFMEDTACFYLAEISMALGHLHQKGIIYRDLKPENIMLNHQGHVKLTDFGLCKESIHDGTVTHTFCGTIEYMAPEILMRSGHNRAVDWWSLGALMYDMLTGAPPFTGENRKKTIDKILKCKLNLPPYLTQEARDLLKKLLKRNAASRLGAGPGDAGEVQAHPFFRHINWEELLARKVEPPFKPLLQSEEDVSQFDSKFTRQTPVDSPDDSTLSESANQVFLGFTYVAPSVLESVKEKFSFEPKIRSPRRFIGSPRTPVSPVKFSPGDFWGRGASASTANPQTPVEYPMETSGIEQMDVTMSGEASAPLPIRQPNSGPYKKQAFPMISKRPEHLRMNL
Chain of Ephrin type-A receptor 2 (Homo sapiens) (P29317 whole entry): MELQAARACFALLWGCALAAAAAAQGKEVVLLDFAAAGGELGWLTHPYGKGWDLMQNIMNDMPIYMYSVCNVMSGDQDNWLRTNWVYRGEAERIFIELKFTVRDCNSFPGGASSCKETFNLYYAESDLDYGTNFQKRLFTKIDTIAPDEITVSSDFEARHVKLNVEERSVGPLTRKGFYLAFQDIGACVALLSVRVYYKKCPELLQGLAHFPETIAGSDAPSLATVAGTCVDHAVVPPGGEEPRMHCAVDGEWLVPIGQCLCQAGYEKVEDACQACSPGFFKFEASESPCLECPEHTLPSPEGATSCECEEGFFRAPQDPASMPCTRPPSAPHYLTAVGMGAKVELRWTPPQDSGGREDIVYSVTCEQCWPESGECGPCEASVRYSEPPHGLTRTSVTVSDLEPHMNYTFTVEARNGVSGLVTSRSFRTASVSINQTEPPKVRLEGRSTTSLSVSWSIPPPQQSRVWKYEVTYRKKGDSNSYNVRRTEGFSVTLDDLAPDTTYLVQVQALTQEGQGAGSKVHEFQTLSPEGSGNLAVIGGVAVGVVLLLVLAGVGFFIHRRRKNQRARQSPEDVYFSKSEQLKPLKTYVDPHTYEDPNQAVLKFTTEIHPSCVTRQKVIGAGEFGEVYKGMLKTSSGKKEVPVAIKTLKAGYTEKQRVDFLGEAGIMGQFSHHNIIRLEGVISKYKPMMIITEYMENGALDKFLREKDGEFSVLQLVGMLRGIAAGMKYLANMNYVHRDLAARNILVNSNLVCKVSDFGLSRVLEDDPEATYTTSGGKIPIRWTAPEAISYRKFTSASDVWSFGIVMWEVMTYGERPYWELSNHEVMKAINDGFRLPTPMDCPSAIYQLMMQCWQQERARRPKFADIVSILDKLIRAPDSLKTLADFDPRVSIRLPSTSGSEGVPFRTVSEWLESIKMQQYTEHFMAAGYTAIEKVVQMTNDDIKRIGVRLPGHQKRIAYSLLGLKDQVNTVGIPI
Chain of Myosin light chain kinase, smooth muscle (Homo sapiens) (Q15746 whole entry): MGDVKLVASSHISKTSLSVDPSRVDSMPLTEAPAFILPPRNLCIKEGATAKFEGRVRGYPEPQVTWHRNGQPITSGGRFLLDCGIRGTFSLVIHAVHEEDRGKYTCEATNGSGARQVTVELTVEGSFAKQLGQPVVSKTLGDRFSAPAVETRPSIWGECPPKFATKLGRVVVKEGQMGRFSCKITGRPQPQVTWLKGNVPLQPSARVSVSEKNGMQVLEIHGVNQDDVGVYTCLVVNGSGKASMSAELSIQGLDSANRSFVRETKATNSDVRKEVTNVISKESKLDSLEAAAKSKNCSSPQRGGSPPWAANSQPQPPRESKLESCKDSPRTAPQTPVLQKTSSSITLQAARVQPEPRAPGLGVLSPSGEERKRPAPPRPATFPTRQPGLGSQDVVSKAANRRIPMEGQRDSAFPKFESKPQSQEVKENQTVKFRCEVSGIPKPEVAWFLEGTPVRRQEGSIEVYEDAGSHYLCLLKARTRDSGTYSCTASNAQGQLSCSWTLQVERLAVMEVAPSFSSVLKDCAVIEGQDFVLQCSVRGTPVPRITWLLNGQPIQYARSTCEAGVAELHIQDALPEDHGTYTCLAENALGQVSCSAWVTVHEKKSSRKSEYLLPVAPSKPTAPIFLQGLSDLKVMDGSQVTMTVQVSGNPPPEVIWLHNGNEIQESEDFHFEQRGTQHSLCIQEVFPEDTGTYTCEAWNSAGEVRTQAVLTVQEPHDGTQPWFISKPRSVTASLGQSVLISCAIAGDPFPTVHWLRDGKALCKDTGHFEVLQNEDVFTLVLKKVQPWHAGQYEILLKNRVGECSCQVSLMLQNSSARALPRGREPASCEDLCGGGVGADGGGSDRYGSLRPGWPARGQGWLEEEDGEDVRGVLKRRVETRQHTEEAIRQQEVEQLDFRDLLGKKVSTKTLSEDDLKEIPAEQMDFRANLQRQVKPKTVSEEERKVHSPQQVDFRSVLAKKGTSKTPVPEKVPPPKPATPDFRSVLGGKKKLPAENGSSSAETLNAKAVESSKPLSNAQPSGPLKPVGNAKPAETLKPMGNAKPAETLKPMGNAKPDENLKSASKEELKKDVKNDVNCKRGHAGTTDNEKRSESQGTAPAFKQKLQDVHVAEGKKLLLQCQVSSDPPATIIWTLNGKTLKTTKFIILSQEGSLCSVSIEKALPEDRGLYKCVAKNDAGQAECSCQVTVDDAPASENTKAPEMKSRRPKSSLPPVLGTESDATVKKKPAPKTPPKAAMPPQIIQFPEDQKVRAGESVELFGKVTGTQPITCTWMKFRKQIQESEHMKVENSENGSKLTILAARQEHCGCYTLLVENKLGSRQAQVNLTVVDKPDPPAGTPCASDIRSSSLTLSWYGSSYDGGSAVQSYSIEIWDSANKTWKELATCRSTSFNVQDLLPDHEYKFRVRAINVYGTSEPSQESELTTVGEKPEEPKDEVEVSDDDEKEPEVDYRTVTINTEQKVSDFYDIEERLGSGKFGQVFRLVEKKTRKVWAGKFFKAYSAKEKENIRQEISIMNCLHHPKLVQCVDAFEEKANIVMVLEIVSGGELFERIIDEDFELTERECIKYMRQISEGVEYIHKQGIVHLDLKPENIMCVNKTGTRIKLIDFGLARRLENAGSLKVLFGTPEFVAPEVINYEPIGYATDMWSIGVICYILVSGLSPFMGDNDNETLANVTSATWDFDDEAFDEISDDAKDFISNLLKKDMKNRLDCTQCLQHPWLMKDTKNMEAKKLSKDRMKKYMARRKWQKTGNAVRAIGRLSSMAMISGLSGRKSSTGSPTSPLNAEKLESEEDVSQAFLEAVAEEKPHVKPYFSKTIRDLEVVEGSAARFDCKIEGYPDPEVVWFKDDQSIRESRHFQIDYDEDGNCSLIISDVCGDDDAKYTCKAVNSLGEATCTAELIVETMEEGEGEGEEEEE
Chain of RAC-beta serine/threonine-protein kinase (Homo sapiens) (P31751 whole entry): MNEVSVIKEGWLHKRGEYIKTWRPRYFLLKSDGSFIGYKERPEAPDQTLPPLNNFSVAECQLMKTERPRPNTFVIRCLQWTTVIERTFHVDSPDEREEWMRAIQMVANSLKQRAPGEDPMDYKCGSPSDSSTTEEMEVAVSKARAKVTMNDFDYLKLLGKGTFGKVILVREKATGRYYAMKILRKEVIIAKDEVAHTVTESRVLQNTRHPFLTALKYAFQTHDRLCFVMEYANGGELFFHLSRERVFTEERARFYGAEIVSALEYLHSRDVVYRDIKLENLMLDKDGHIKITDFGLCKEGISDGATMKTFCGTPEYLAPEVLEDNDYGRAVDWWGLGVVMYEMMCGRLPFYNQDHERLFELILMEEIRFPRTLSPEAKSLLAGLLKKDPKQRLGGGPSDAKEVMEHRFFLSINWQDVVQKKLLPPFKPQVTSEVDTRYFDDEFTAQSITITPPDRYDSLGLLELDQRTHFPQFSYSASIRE
Chain of SRSF protein kinase 1 (Homo sapiens) (Q96SB4 whole entry): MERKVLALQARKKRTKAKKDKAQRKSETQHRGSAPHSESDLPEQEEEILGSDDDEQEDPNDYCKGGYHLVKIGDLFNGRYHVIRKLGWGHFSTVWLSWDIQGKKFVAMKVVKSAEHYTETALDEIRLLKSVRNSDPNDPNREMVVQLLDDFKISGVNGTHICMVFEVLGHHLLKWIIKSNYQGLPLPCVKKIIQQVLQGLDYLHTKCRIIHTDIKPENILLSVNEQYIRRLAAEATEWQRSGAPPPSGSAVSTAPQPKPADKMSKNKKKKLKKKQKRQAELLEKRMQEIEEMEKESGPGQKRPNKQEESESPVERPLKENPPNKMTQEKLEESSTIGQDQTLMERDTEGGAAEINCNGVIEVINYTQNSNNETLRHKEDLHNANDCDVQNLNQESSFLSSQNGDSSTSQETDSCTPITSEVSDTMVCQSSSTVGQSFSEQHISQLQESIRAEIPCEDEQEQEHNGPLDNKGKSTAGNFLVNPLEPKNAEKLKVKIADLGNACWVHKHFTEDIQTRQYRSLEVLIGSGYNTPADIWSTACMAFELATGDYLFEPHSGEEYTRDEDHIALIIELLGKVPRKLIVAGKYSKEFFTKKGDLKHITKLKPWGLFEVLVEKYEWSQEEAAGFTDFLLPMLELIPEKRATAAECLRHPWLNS

Cc1cncc2cccc(S(=O)(=O)N3CCCNC[C@@H]3C)c12
IC50 [1]: 3.3 µM

O=S(=O)(c1cccc2cnccc12)N1CCCNCC1 [FASUDIL]
inhibition [2]: 68% | inhibition (Homo sapiens): 82%

C[C@@H](N)[C@H]1CC[C@H](C(=O)Nc2ccncc2)CC1
inhibition [3]: 100% | residual activity [4]: 106% | residual activity [5]: 105% | residual activity [6]: 65% | residual activity [7]: 70%

CCN(CC)CCNC(=O)c1c(C)[nH]c(/C=C2\C(=O)Nc3ccc(F)cc32)c1C
inhibition [8]: 49%
